Data published in publication PMC8266253 (Journal of Enzyme Inhibition and Medicinal Chemistry, 2021).
Numbering of substitutions follows the chain as printed. Where two headings read alike, the source gives them in different places.

Columns and labels:
AKR1C1 = target: T1, AKR1C1 (Homo sapiens, UniProt Q04828); assay: Inhibition assay for recombinant AKR1C1; format: biochemical; settings: for inhibition at 10 µM: pH 9, read-out: AKR1C1 Inhibition (%) 10 μM
T1 sequence (Q04828 1-323): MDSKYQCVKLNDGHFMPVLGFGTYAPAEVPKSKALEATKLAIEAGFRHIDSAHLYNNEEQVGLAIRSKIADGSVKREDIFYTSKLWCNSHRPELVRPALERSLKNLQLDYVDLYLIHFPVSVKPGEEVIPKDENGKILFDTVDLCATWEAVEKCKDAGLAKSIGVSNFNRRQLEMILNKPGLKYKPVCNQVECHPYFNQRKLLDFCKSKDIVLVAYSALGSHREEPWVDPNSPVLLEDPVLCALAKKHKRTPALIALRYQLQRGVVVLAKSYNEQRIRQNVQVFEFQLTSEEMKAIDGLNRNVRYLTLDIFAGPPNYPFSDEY
Outline: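 Human recombinant AKR1C1 oxidising 1-acenaphthenol (90 µM final) with 2.3 mM NAD⁺, in 0.09 M potassium phosphate pH 9.0, 0.005% Triton X-114, 0.05% DMSO. Test compound is added in DMSO, and 0.1 µM enzyme starts the reaction. NADH rise at 340 nm gives initial velocities. Runs are in duplicate, two independent experiments. IC50 comes from residual activity vs log inhibitor; inhibition type, KM, KI and α come from kinetic fitting.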

AKR1C2 = target: T2, AKR1C2 (Homo sapiens, UniProt P52895); assay: Inhibition assay for recombinant AKR1C2; format: biochemical; settings: for inhibition at 10 µM: pH 9, read-out: AKR1C2 Inhibition (%) 10 μM
T2 sequence (P52895 1-323): T1 sequence (Q04828 1-323) with T38V, R47H, L54V, C87S, V151M, R170H, Q172L
Outline: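 Rates are followed as NADH absorbance increase at 340 nm, with recombinant AKR1C2 (0.3 µM, added last) and 180 µM final 1-acenaphthenol. The mix is 2.3 mM NAD⁺, 0.09 M potassium phosphate pH 9.0, 0.005% Triton X-114 and 0.05% DMSO, plus test compound in DMSO. Duplicates, two independent experiments. IC50 is fitted from residual activity vs log concentration; inhibition mode, KM, KI and α are fitted from kinetics.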

[1] = pH 9, read-out: AKR1C1 Inhibition (%) 100 μM
[2] = pH 9, read-out: AKR1C2 Inhibition (%) 100 μM

| SMILES | IC50 (AKR1C1) | inhibition at 10 µM (AKR1C1) | inhibition at 100 µM (AKR1C1; [1]) | IC50 (AKR1C2) | inhibition at 10 µM (AKR1C2) | inhibition at 100 µM (AKR1C2; [2]) | Ki (AKR1C1) | Type of inhibition of AKR1C1 (AKR1C1; kinetic studies) | inhibition at 100 µM (AKR1C1; read-out: Biological activity AKR1C1 (biological inhibition at 100 μM)) | inhibition at 100 µM (AKR1C2; read-out: Biological activity AKR1C2 (biological inhibition at 100 μM)) |
| --- | --- | --- | --- | --- | --- | --- | --- | --- | --- | --- |
| C[C@@]12CC[C@@H]3c4cc(Br)c(O)c(Cl)c4CC[C@H]3[C@@H]1CCC2=O [2_2Br,4Cl, 2-bromo-4-chloro-3-hydroxy-13α-oestra-1,3,5(10)-trien-17-one] | 1700 nM | 80% | 92.3% | 3100 nM | 80% | 99% | – | – | – | – |
| C[C@@]12CC[C@@H]3c4cc(Br)c(O)c(I)c4CC[C@H]3[C@@H]1CCC2=O [2_2Br,4I, 2-bromo-3-hydroxy-4-iodo-13α-oestra-1,3,5(10)-trien-17-one] | 7200 nM | 67% | 100% | 4400 nM | 75% | 100% | – | – | – | – |
| C[C@@]12CC[C@@H]3c4cc(Cl)c(O)c(I)c4CC[C@H]3[C@@H]1CCC2=O [2_2Cl,4I, 2-chloro-3-hydroxy-4-iodo-13α-oestra-1,3,5(10)-trien-17-one] | – | 50% | 82.6% | 4600 nM | 73% | 89.2% | – | – | – | – |
| C[C@@]12CC[C@@H]3c4cc(I)c(O)c(Cl)c4CC[C@H]3[C@@H]1CCC2=O [2_2I,4Cl, 4-chloro-3-hydroxy-2-iodo-13α-oestra-1,3,5(10)-trien-17-one] | 800 nM | 90% | 99% | 7100 nM | 73% | 87.5% | – | – | – | – |

Next, values leading:

| IC50 (AKR1C1) | inhibition at 10 µM (AKR1C1) | inhibition at 100 µM (AKR1C1; [1]) | IC50 (AKR1C2) | inhibition at 10 µM (AKR1C2) | inhibition at 100 µM (AKR1C2; [2]) | Ki (AKR1C1) | Type of inhibition of AKR1C1 (AKR1C1; kinetic studies) | inhibition at 100 µM (AKR1C1; read-out: Biological activity AKR1C1 (biological inhibition at 100 μM)) | inhibition at 100 µM (AKR1C2; read-out: Biological activity AKR1C2 (biological inhibition at 100 μM)) | SMILES |
| --- | --- | --- | --- | --- | --- | --- | --- | --- | --- | --- |
| 1900 nM | 80% | 93.9% | – | 65% | 91.9% | – | – | – | – | C[C@@]12CC[C@@H]3c4cc(Cl)c(O)c(Br)c4CC[C@H]3[C@@H]1CCC2=O [2_2Cl,4Br, 4-bromo-2-chloro-3-hydroxy-13α-oestra-1,3,5(10)-trien-17-one] |
| 700 nM | 90.7% | 93.4% | – | 59.5% | 74.7% | 570 nM | mixed type of inhibition | 93.4% | 74.7% | C[C@@]12CC[C@@H]3c4cc(I)c(O)c(Br)c4CC[C@H]3[C@@H]1CCC2=O [2_2I,4Br, 4-bromo-3-hydroxy-2-iodo-13α-oestra-1,3,5(10)-trien-17-one] |
